# Measurements reported in ChEMBL document CHEMBL5058577, “EUbOPEN Chemogenomics Library 2 (Multiplex)” (2022).
# System: Fibroblast
# Assay: Multiplex assay against human fibroblast
# Type: toxicity, cell-based
# Outline: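 Tubulin, mitochondrial-mass and membrane-permeability phenotypes are per cents of healthy-nucleus cells. Cells were gated by CellPathfinder machine learning into Hoechst high-intensity objects or normal cells, normal cells into healthy, pyknosed or fragmented nuclei, and pyknosed cells into mitotic or apoptotic. Before that, live cells stained at seeding with Hoechst33342, BioTracker Green Microtubule Cytoskeleton Dye, MitoTracker Red and Annexin V Alexa Fluor 680 were imaged on a CQ1 microscope at 37°C and 5% CO2 after compound addition.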
# [1] = 12 h, 1 µM, compound concentration 1 uM, replicate 1
# [2] = 12 h, 1 µM, compound concentration 1 uM, replicate 2
# [3] = 12 h, 10 µM, compound concentration 10 uM, replicate 1
# [4] = 12 h, 10 µM, compound concentration 10 uM, replicate 2
# [5] = 24 h, 1 µM, compound concentration 1 uM, replicate 1
# [6] = 24 h, 1 µM, compound concentration 1 uM, replicate 2
# [7] = 24 h, 10 µM, compound concentration 10 uM, replicate 1
# [8] = 24 h, 10 µM, compound concentration 10 uM, replicate 2
# [9] = 48 h, 1 µM, compound concentration 1 uM, replicate 1
# [10] = 48 h, 1 µM, compound concentration 1 uM, replicate 2
# [11] = 48 h, 10 µM, compound concentration 10 uM, replicate 1
# [12] = 48 h, 10 µM, compound concentration 10 uM, replicate 2
compound,measurement,setting,value
CN1C[C@H](C(=O)N[C@]2(C)O[C@@]3(O)[C@@H]4CCCN4C(=O)[C@H](Cc4ccccc4)N3C2=O)C[C@@H]2c3cccc4[nH]cc(c34)C[C@H]21.CS(=O)(=O)O [DIHYDROERGOTAMINE MESYLATE],Population Apoptotic (%),[1],25%
same,Population Fragmented Nuclei (%),[1],13%
same,Population Healthy Nuclei (%),[1],70%
same,Population Hoechst High Intensity Objects (%),[1],1%
same,Population Membrane Permeable-Phenotype (%),[1],1%
same,Population Mitochondria Different-Phenotype (%),[1],1%
same,Population Mitotic Cells (%),[1],75%
same,Population Normal (%),[1],98%
same,Population Pyknosed Nuclei (%),[1],16%
same,Population Tubulin-Different-Phenotype (%),[1],23%
same,Total Cell Count,[1],127
same,Population Apoptotic (%),[2],47%
same,Population Fragmented Nuclei (%),[2],32%
same,Population Healthy Nuclei (%),[2],51%
same,Population Hoechst High Intensity Objects (%),[2],7%
same,Population Membrane Permeable-Phenotype (%),[2],6%
same,Population Mitochondria Different-Phenotype (%),[2],5%
same,Population Mitotic Cells (%),[2],52%
same,Population Normal (%),[2],92%
same,Population Tubulin-Different-Phenotype (%),[2],31%
same,Total Cell Count,[2],155
same,Population Apoptotic (%),[3],57%
same,Population Fragmented Nuclei (%),[3],27%
same,Population Healthy Nuclei (%),[3],65%
same,Population Hoechst High Intensity Objects (%),[3],0%
same,Population Membrane Permeable-Phenotype (%),[3],0%
same,Population Mitochondria Different-Phenotype (%),[3],5%
same,Population Mitotic Cells (%),[3],42%
same,Population Normal (%),[3],100%
same,Population Pyknosed Nuclei (%),[3],7%
same,Population Tubulin-Different-Phenotype (%),[3],8%
same,Total Cell Count,[3],92
same,Population Apoptotic (%),[4],31%
same,Population Fragmented Nuclei (%),[4],33%
same,Population Healthy Nuclei (%),[4],45%
same,Population Hoechst High Intensity Objects (%),[4],8%
same,Population Membrane Permeable-Phenotype (%),[4],2%
same,Population Mitochondria Different-Phenotype (%),[4],0%
same,Population Mitotic Cells (%),[4],68%
same,Population Normal (%),[4],91%
same,Population Pyknosed Nuclei (%),[4],21%
same,Population Tubulin-Different-Phenotype (%),[4],42%
same,Total Cell Count,[4],114
same,Population Apoptotic (%),[5],38%
same,Population Fragmented Nuclei (%),[5],14%
same,Population Healthy Nuclei (%),[5],75%
same,Population Hoechst High Intensity Objects (%),[5],1%
same,Population Membrane Permeable-Phenotype (%),[5],0%
same,Population Mitochondria Different-Phenotype (%),[5],0%
same,Population Mitotic Cells (%),[5],61%
same,Population Normal (%),[5],98%
same,Population Pyknosed Nuclei (%),[5],10%
same,Population Tubulin-Different-Phenotype (%),[5],18%
same,Total Cell Count,[5],130
same,Population Apoptotic (%),[6],47%
same,Population Fragmented Nuclei (%),[6],30%
same,Population Healthy Nuclei (%),[6],56%
same,Population Hoechst High Intensity Objects (%),[6],4%
same,Population Membrane Permeable-Phenotype (%),[6],7%
same,Population Mitochondria Different-Phenotype (%),[6],3%
same,Population Mitotic Cells (%),[6],52%
same,Population Normal (%),[6],95%
same,Population Pyknosed Nuclei (%),[6],13%
same,Population Tubulin-Different-Phenotype (%),[6],50%
same,Total Cell Count,[6],149
same,Population Apoptotic (%),[7],55%
same,Population Fragmented Nuclei (%),[7],17%
same,Population Healthy Nuclei (%),[7],72%
same,Population Hoechst High Intensity Objects (%),[7],1%
same,Population Membrane Permeable-Phenotype (%),[7],0%
same,Population Mitochondria Different-Phenotype (%),[7],1%
same,Population Mitotic Cells (%),[7],44%
same,Population Normal (%),[7],98%
same,Population Pyknosed Nuclei (%),[7],10%
same,Population Tubulin-Different-Phenotype (%),[7],15%
same,Total Cell Count,[7],89
same,Population Apoptotic (%),[8],31%
same,Population Fragmented Nuclei (%),[8],35%
same,Population Healthy Nuclei (%),[8],43%
same,Population Hoechst High Intensity Objects (%),[8],5%
same,Population Membrane Permeable-Phenotype (%),[8],6%
same,Population Mitochondria Different-Phenotype (%),[8],0%
same,Population Mitotic Cells (%),[8],68%
same,Population Normal (%),[8],94%
same,Population Pyknosed Nuclei (%),[8],20%
same,Population Tubulin-Different-Phenotype (%),[8],46%
same,Total Cell Count,[8],113
same,Population Apoptotic (%),[9],57%
same,Population Fragmented Nuclei (%),[9],20%
same,Population Healthy Nuclei (%),[9],68%
same,Population Hoechst High Intensity Objects (%),[9],1%
same,Population Membrane Permeable-Phenotype (%),[9],0%
same,Population Mitochondria Different-Phenotype (%),[9],2%
same,Population Mitotic Cells (%),[9],42%
same,Population Normal (%),[9],98%
same,Population Pyknosed Nuclei (%),[9],10%
same,Population Tubulin-Different-Phenotype (%),[9],30%
same,Total Cell Count,[9],134
same,Population Apoptotic (%),[10],53%
same,Population Fragmented Nuclei (%),[10],38%
same,Population Healthy Nuclei (%),[10],50%
same,Population Hoechst High Intensity Objects (%),[10],5%
same,Population Membrane Permeable-Phenotype (%),[10],6%
same,Population Mitochondria Different-Phenotype (%),[10],6%
same,Population Mitotic Cells (%),[10],46%
same,Population Normal (%),[10],94%
same,Population Pyknosed Nuclei (%),[10],11%
same,Population Tubulin-Different-Phenotype (%),[10],48%
same,Total Cell Count,[10],139
same,Population Apoptotic (%),[11],63%
same,Population Fragmented Nuclei (%),[11],21%
same,Population Healthy Nuclei (%),[11],65%
same,Population Hoechst High Intensity Objects (%),[11],3%
same,Population Membrane Permeable-Phenotype (%),[11],1%
same,Population Mitochondria Different-Phenotype (%),[11],3%
same,Population Mitotic Cells (%),[11],36%
same,Population Normal (%),[11],96%
same,Population Pyknosed Nuclei (%),[11],12%
same,Population Tubulin-Different-Phenotype (%),[11],20%
same,Total Cell Count,[11],91
same,Population Apoptotic (%),[12],76%
same,Population Fragmented Nuclei (%),[12],44%
same,Population Healthy Nuclei (%),[12],44%
same,Population Membrane Permeable-Phenotype (%),[12],11%
same,Population Mitochondria Different-Phenotype (%),[12],5%
same,Population Mitotic Cells (%),[12],23%
same,Population Pyknosed Nuclei (%),[12],10%
same,Population Tubulin-Different-Phenotype (%),[12],55%
same,Total Cell Count,[12],126
